PKD1 kinase inh = inhibitors of human PKD1 kinase, biochemical, fluorescence polarization; inhibition, % (test concentration not listed); PKD1 kinase fluorescence polarization assay; hit rate 0.056% among 200,000; Serine/threonine-protein kinase D1 (Homo sapiens), Q15139
Target sequence (Q15139 whole entry, looked up): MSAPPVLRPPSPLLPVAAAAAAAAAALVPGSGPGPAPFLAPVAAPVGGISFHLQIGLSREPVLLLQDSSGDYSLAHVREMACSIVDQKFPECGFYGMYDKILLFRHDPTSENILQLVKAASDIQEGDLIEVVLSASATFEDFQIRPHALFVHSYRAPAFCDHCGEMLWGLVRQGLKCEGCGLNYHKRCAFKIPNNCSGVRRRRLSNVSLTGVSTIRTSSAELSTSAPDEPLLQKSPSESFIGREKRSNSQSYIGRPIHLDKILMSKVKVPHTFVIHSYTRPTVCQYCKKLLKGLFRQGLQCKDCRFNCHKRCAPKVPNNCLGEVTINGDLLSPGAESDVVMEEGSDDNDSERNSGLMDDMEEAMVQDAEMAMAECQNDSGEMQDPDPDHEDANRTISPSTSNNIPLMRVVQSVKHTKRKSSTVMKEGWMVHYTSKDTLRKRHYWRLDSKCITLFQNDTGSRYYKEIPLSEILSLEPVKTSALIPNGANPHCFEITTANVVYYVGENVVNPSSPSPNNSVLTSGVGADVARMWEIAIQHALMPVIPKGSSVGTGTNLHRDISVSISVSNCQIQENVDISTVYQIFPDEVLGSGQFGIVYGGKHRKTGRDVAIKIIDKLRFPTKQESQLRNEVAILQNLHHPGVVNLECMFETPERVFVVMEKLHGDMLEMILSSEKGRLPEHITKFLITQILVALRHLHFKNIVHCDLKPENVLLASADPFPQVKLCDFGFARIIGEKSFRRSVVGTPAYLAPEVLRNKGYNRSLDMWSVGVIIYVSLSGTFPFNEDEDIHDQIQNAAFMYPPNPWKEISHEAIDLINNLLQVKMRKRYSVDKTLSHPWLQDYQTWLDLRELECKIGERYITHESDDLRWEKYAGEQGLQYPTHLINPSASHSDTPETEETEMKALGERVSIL
Rad51 HR inh = human RAD51 strand exchange inhibitors, primary screen, biochemical, fluorescence. DNA repair protein RAD51 homolog 1 (Homo sapiens), Q06609. hRad51 DNA strand exchange, fluorescence dequenching. inhibition, % at 10 µM. hit rate 0.085% among 200,000. AID 1385, 2008;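 active means inhibition above 40% at the single screening dose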
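Material: hRad51 filaments on single-stranded DNA; Reagent: Donor/quencher-labelled 47-bp dsDNA substrate; Compound: 10 µM final, single point; Schedule: 37 °C 15-min filament assembly, 30-min compound preincubation, 15-min exchange; Technique: FRET fluorescence, excitation 485 nm, emission 520 nm; Benchmarks: control wells and blank wells on each plate.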
Arbovirus inh = antivirals against arbovirus infection, primary screen, cell-based, full library, 10K replicate subset; hit rate 0.37% among 200,000; arbovirus infection cell-based antiviral screen; inhibition, % at 10 µM; in the data active means inhibition above about 30%
L major viab = Leishmania major promastigote growth inhibition, primary screen. inhibition, % at 10 µM. hit rate 9% among 200,000. Leishmania major promastigotes, resazurin fluorescence viability;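 further: promastigotes grown with compound for 44 hours at 28 °C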
Wee1 stabilizer = Wee1 degradation inhibitors, primary screen, cell-based, HeLa, Wee1K328M-luciferase, luminescence; Wee1-like protein kinase (Homo sapiens), P30291; HeLa Luc-Wee1K328M stability; 100% = proteasome inhibitor MG132 effect; reporter increase, % at 5 µM; hit rate 1.2% among 220,000;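 active means activation above the mean of all tested compounds plus 3 SD, set per screening run, cut at about 8.8% in these data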;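 further: cells exposed to compound for 20 h before luminescence read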
CHOP inhibitor = inhibitors of CHOP promoter induction, primary screen, cell-based, unfolded protein response, luciferase reporter | hit rate 3.8% among 220,000 | AID 2732, 2010 | inhibition, % at 10 µM | CHO-K1 CHOP-promoter luciferase, tunicamycin-induced, 15-18 h;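 active means compounds that reduced the stress-induced luciferase reporter signal by more than about 70% of percent inhibition, limit read from the data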
Each line names hits and unclear results; the compound was inactive in the other large screens. Shown are actives, neighbours in structure and some others; about 12% of the full set was active somewhere. Unless noted, no stated cut-off is given here; in the data, active means inhibition above about 50%; inactive means the rest.

COc1cc(C2SCCS2)cc(Br)c1Oc1ncccc1[N+](=O)[O-]	Wee1 stabilizer 13 (no result: PKD1 kinase inh, Arbovirus inh, L major viab)
CCN(CC)S(=O)(=O)c1cc(C(=O)N2CCc3ccccc32)ccc1Cl	L major viab 75 (no result: Rad51 HR inh)
COc1cccc(C(C)NC(=O)Nc2ccccc2Cl)c1 (configuration not stated)	none
O=C(Nc1cccc(Cl)c1)c1cccc(Oc2ccc([N+](=O)[O-])cc2Cl)c1	L major viab 98
Cc1cccc(N2CCN(C(=S)Nc3ccc4nc(N5CCOCC5)cc(C)c4c3)CC2C)c1 (configuration not stated)	CHOP inhibitor 88
CC1=CC(C)(C)[N+](C)(C)c2ccccc21	none
COc1ccccc1Nc1nc2ccccc2[nH]1	none
COc1cc2c(cc1OC)CN(CCC(=O)c1ccc(Br)cc1)CC2	L major viab 61
Cc1ccc(C)n1-c1ccc(-c2ccnc(N)n2)cc1	none
N#Cc1ccc(CSC2=NCCN2)cc1	Wee1 stabilizer 9.8
Cc1cc(/C=C2/C(=N)N3C(c4ccccc4)=CSC3=NC2=O)c(C)n1-c1ccccc1	none
COc1ccccc1NC(=O)c1coc(=O)c(Br)c1	none (no result: PKD1 kinase inh, Arbovirus inh, L major viab)
CC12CN(C(=O)c3ccccc3Br)CC(C)(CN(C(=O)c3ccccc3Br)C1)C2=O	none (no result: PKD1 kinase inh, Arbovirus inh, L major viab)
COc1ccc(C2=Nn3c(nnc3C3CCCCC3)SC2)cc1OC	L major viab 50
CCOc1cc(CNCCO)cc(Br)c1OCc1ccccc1Cl	L major viab 99.7, CHOP inhibitor 85.4
CCCCc1ccc(NC(=O)COc2ccc(C(=O)Nc3ccccc3C)cc2)cc1	none
COc1ccc(Cn2c(=O)[nH]c3cc(C(=O)N4CCN(c5ccccn5)CC4)ccc3c2=O)cc1	none (no result: Rad51 HR inh)
COc1ccc(NC(=O)Cc2ccc(Cl)c(Cl)c2)cn1	none
CC(C)C(c1nnnn1Cc1ccc(F)cc1)N1CCN(Cc2ccc3c(c2)OCO3)CC1 (configuration not stated)	L major viab 67.8
Cc1ccc2cc(C(c3nnnn3C3CCCC3)N(Cc3ccccc3)Cc3ccco3)c(=O)[nH]c2c1 (configuration not stated)	L major viab 80
O=[N+]([O-])c1cc(CN2CCCC2)c2cccnc2c1O	none
O=C(NN1CCN(Cc2ccccc2Cl)CC1)c1ccc(Br)cc1	none
NCCCCCc1nnc(SCc2ccc(Cl)cc2Cl)o1	L major viab 100.3
CCN(CC(=O)Nc1cccc(OC)c1)CC(=O)Nc1ccc(C)cc1Cl	none
CCCN1CCN(C(=O)CCCn2c(C)c3cnn(-c4ccccc4)c(=O)c3c2C)CC1	L major viab 85 (no result: Wee1 stabilizer)
Cn1cccc1/C=C(\C#N)c1ccccc1	none
CCN(CC)c1ccc(/C=C2/C(=O)N(c3ccc([N+](=O)[O-])cc3)N=C2N2CCOCC2)cc1	none (no result: Rad51 HR inh)
COc1ccc(C2OC(=O)CC2C(=O)NCc2ccc(Cl)cc2)cc1OC (configuration not stated)	none
Cc1cc(-c2ccccc2)nc(SCC(=O)N2CCCC2)n1	none
CN1C2CCC1CC(NC(=O)CSc1ccc(Cl)cc1)C2 (configuration not stated)	none (no result: PKD1 kinase inh, Arbovirus inh, L major viab)
CN1CCN(/N=C/c2ccc(Cl)c(Cl)c2)CC1	L major viab 97.5
COc1ccccc1N(C)S(=O)(=O)c1ccc(C(=O)OCC(=O)N(C)c2ccccc2)cc1	L major viab 97
CCc1ccc(C2=NN(c3ccc(S(N)(=O)=O)cc3)C(c3ccc(F)cc3)C2)cc1 (configuration not stated)	L major viab 78, CHOP inhibitor 90
O=C(COC(=O)Cn1cnc2ccccc21)Nc1cc(S(=O)(=O)N2CCOCC2)ccc1Cl	none (no result: PKD1 kinase inh, Arbovirus inh, L major viab)
CC(C)CSC1=NSC2=NC(=O)/C(=C\c3ccccc3)C(=N)N12	none
Cc1ccc(C2=Nc3ccccc3N=C(c3ccco3)C2)c(O)c1	CHOP inhibitor 72
CC(O)CNc1nc2ccccc2n1-c1ncnc2sc3c(c12)CCC3 (configuration not stated)	L major viab 73.7
COc1cc(O)cc2c1[C@@H]1Oc3c(ccc(O)c3CC=C(C)C)[C@@H]1CO2	none (no result: PKD1 kinase inh, Arbovirus inh, L major viab, Wee1 stabilizer, CHOP inhibitor)
COc1ccc(CN2CSC(=S)N(Cc3ccc(OC)cc3)C2)cc1	none (no result: PKD1 kinase inh, Rad51 HR inh, Arbovirus inh, L major viab)
O=C(COC(=O)c1ncc(Cl)c(Cl)c1Cl)NC(=O)NCc1ccccc1	none
COC(=O)c1c(/N=C/N(C)C)sc2c1CCN(c1ncc(C(F)(F)F)cc1Cl)C2	none
O=C(CCS(=O)(=O)c1ccccc1)Nc1nc(-c2cccs2)cs1	L major viab 50.4
CCOCCCNS(=O)(=O)c1ccc(NC(=O)c2ccc([N+](=O)[O-])cc2Cl)cc1	L major viab 74
CCOc1ccc2nc(NC(=O)Nc3ccccc3)sc2c1	none
Cc1cc2cc(C(c3nnnn3C3CCCC3)N(Cc3cccnc3)Cc3ccco3)c(=O)[nH]c2cc1C (configuration not stated)	none
c1cncc(N=c2scc(-c3cccc4ccccc34)n2CCCn2ccnc2)c1	L major viab 80 (no result: Rad51 HR inh)
CCNC(=O)Nn1c(-c2ccccc2)nc2ccccc2c1=O	none
CCOC(=O)N1CCN(C(=O)CSc2ccc(-c3cccc(OC)c3)nn2)CC1	CHOP inhibitor 77.0
CCOC(=O)CC1C(=O)NCCN1C(=S)Nc1ccccc1 (configuration not stated)	L major viab 57
COc1ccc(NC(=O)c2cccc(-n3c(C)ccc3C)c2)c(OC)c1	L major viab 63.2
Cc1cc(NC(=O)CC(C)(C)C)nc2c1c(=O)oc1ccccc12	CHOP inhibitor 74
CC1CCN(CCCNC(=O)c2cc3c(Cl)nc4ccccc4c3s2)CC1	L major viab 100 (no result: Rad51 HR inh)
O=C1c2ccccc2C(=O)c2c1ccc1c(=O)n(C3CCCCC3)[nH]c21	L major viab 99
COc1ccc(/C=C/C(=O)NCCSCc2ccco2)cc1OC	none (no result: PKD1 kinase inh, Arbovirus inh, L major viab)
CCOC(=O)C1(CCc2ccccc2)CCN(Cc2cnc(N(C)C)s2)CC1	none
Cc1ccc(C)c(N(CC(=O)NC2CCCCC2)C(=O)CCC(=O)Nc2ccccn2)c1	none (no result: Rad51 HR inh, Arbovirus inh, CHOP inhibitor)
Cc1ccccc1-n1nc(C)c(N=O)c1N	none
CCCN1C(=O)c2ccccc2NC1c1ccc(C)cc1 (configuration not stated)	none
COc1ccc(S(=O)(=O)N2CCCCC2)cc1NC(=O)CSc1nccn1C	L major viab 99
O=C(c1ccc(-c2ccccc2)cc1)c1ccccc1C(=O)N1CCOCC1	L major viab 51
CC(=O)N(Cc1ccco1)Cc1cc2cccc(C)c2n2nnnc12	none
COc1ccc(OC)c(S(=O)(=O)N2CCC(C(=O)Nc3cccc(C(F)(F)F)c3)CC2)c1	L major viab 91
CCN(CC)CCNC(=S)Nc1ccc(F)cc1	none
CCN(CC)CCNC(=O)c1ccccn1	Wee1 stabilizer 16
CCc1nc(C)cn1S(=O)(=O)c1ccc(Cl)c(Cl)c1Cl	L major viab 97
COc1ccc(OCCCN2CCCCCC2)cc1	L major viab 99
Cc1ncc([N+](=O)[O-])n1CC(=O)NC1CCCCC1	L major viab 83
CC(C)CNC(=O)c1cccc(NC(=O)C(C)Oc2ccccc2)c1 (configuration not stated)	none

Assay outcomes from PubChem.
